Source: ChEMBL document CHEMBL1667730, “Antibacterial and anti-inflammatory activities of 4-hydroxycordoin: potential therapeutic benefits” (J Nat Prod, 2011)
≈ marks a conversion by molar mass, not a printed value. Calls of active or inactive are those of the source. The rule behind the calls is not given here.

What was measured:
U-937 [1] = assay: Antiinflammatory activity in human U937 cells assessed as inhibition of TNFalpha production at 5 ug/ml after 24 hrs by ELISA; type: functional, cell-based
Method in brief: (§1)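 PMA-differentiated U937 macrophages (10 ng/mL PMA 48 h, then 24 h rest) at 1 × 10^6 cells/mL in RPMI with 1% FBS; compound (0, 0.2, 1, 5 µg/mL) for 2 h, then A. actinomycetemcomitans ATCC 29522 LPS (1 µg/mL final) for 24 h, 37 °C 5% CO2. Supernatant cytokines and MMP-9 by ELISA (A450, 550 correction). Triplicate, two experiments, t test.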

Porphyromonas gingivalis [2] = assay: Antibacterial activity against Porphyromonas gingivalis ATCC 33277 after 24 hrs; type: functional
Method in brief: (§2)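 Broth microdilution in THB-HK: 24 h cultures diluted to OD655 0.2, mixed 1:1 with compound (0–40 µg/mL, twofold steps from 0.63), 24 h at 37 °C anaerobic (N2-H2-CO2 80:10:10); growth by OD655 relative to untreated. MIC = lowest concentration with no growth; MBC from no-growth wells plated on THB-HK agar, 5 days anaerobic. Triplicate, two independent experiments.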

[3] = Cytotoxicity against human GMSM-K cells assessed as reduction of cell viability at up to 50 ug/ml after 2 hrs by MTT assay; type: cell-based
Method in brief: (§3)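 MTT colorimetric viability assay on GMSM-K epithelial cells and PMA-differentiated U937 macrophages after 2 h exposure to compound at up to 50 µg/mL.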

U-937 [4] = assay: Antiinflammatory activity in human U937 cells assessed as inhibition of IL-8 production at 5 ug/ml after 24 hrs by ELISA; type: functional, cell-based; method in brief: as §1
U-937 [5] = assay: Antiinflammatory activity in human U937 cells assessed as inhibition of LPS-induced TNFalpha production at 5 ug/ml treated 2 hrs before LPS challenge measured after 24 hrs by ELISA; type: functional; method in brief: as §1
U-937 [6] = assay: Cytotoxicity against human U937 cells assessed as reduction of cell viability at up to 50 ug/ml after 2 hrs by MTT assay; type: cell-based; settings: u-937, 2 h; method in brief: as §3
Prevotella intermedia [7] = assay: Antibacterial activity against Prevotella intermedia ATCC 25611 after 24 hrs; type: functional; method in brief: as §2
Prevotella intermedia [8] = assay: Antibacterial activity against Prevotella intermedia ATCC 25611 assessed as reduction of bacterial growth at 1.25 ug/ml after 24 hrs; type: functional; parameters: scale not given: the % may be the effect or the level left; method in brief: as §2
U-937 [9] = assay: Antiinflammatory activity in human U937 cells assessed as inhibition of LPS-induced MMP9 production at 1 ug/ml treated 2 hrs before LPS challenge measured after 24 hrs by ELISA; type: functional, cell-based; method in brief: as §1
Porphyromonas gingivalis [10] = assay: Antibacterial activity against 14C-labeled Porphyromonas gingivalis ATCC 33277 assessed as inhibition of adhesion to human GMSM-K cells after 30 mins by scintillation counting; type: functional, cell-based
Method in brief: (§4)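 14C-amino acid-labelled (20 µCi/mL, 16 h, anaerobic) mid-log P. gingivalis washed in PBS pH 7.2, suspended to OD655 0.8 in prereduced PBS; mixed with compound (final 0, 0.2, 1, 5 µg/mL) and added to confluent GMSM-K monolayers for 30 min at 37 °C; unbound cells washed off, bound bacteria released with 0.5 M NaOH, scintillation counted. Triplicate, three independent assays, mean ± SD.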

U-937 [11] = assay: Antiinflammatory activity in human U937 cells assessed as inhibition of LPS-induced IL-6 production at 5 ug/ml treated 2 hrs before LPS challenge measured after 24 hrs by ELISA; type: functional; method in brief: as §1
U-937 [12] = assay: Antiinflammatory activity in human U937 cells assessed as inhibition of LPS-induced IL1-beta production at 5 ug/ml treated 2 hrs before LPS challenge measured after 24 hrs by ELISA; type: functional; method in brief: as §1
U-937 [13] = assay: Antiinflammatory activity in human U937 cells assessed as inhibition of PGE2 production at 5 ug/ml after 24 hrs; type: functional, cell-based
U-937 [14] = assay: Antiinflammatory activity in human U937 cells assessed as inhibition of IL-6 production at 5 ug/ml after 24 hrs by ELISA; type: functional, cell-based; method in brief: as §1
U-937 [15] = assay: Antiinflammatory activity in human U937 cells assessed as inhibition of LPS-induced CCL5 production at 5 ug/ml treated 2 hrs before LPS challenge measured after 24 hrs by ELISA; type: functional; method in brief: as §1
Porphyromonas gingivalis [16] = assay: Antibacterial activity against 14C-labeled Porphyromonas gingivalis ATCC 33277 assessed as inhibition of adhesion to human GMSM-K cells at 0.2 ug/ml after 30 mins by scintillation counting; type: functional, cell-based; method in brief: as §4
Fusobacterium nucleatum = assay: Antibacterial activity against Fusobacterium nucleatum ATCC 25586 after 24 hrs; type: functional; method in brief: as §2
U-937 [17] = assay: Antiinflammatory activity in human U937 cells assessed as inhibition of LPS-induced MMP9 production at 5 ug/ml treated 2 hrs before LPS challenge measured after 24 hrs by ELISA; type: functional, cell-based; method in brief: as §1
U-937 [18] = assay: Antiinflammatory activity in human U937 cells assessed as inhibition of IL1-beta production at 5 ug/ml after 24 hrs by ELISA; type: functional, cell-based; method in brief: as §1
Porphyromonas gingivalis [19] = assay: Antibacterial activity against 14C-labeled Porphyromonas gingivalis ATCC 33277 assessed as inhibition of adhesion to human GMSM-K cells at 1 ug/ml after 30 mins by scintillation counting relative to control; type: functional; settings: ATCC 33277, GMSM-K, 0.5 h; method in brief: as §4
U-937 [20] = assay: Antiinflammatory activity in human U937 cells assessed as inhibition of LPS-induced NF-kappaB p65 activation at 5 ug/ml treated 1 hrs before LPS challenge measured after 1 hr; type: functional, cell-based
Method in brief: (§5)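 PMA-differentiated U937 macrophages given compound at 5 µg/mL for 1 h, then A. actinomycetemcomitans LPS at 1 µg/mL for 1 h, 37 °C 5% CO2. Whole-cell extracts adjusted to 1 mg/mL protein; NF-κB p65 and AP-1 activation measured by Trans-AM kits. Unstimulated and compound-free controls included; triplicate, three independent experiments.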

U-937 [21] = assay: Antiinflammatory activity in human U937 cells assessed as inhibition of LPS-induced PGE2 production at 5 ug/ml treated 2 hrs before LPS challenge measured after 24 hrs; type: functional, cell-based
U-937 [22] = assay: Antiinflammatory activity in human U937 cells assessed as inhibition of LPS-induced IL-8 production at 5 ug/ml treated 2 hrs before LPS challenge measured after 24 hrs by ELISA; type: functional; method in brief: as §1
U-937 [23] = assay: Antiinflammatory activity in human U937 cells assessed as inhibition of LPS-induced AP-1 activation at 5 ug/ml treated 1 hrs before LPS challenge measured after 1 hr; type: functional, cell-based; method in brief: as §5
Porphyromonas gingivalis [24] = assay: Antibacterial activity against 14C-labeled Porphyromonas gingivalis ATCC 33277 assessed as inhibition of adhesion to human GMSM-K cells at 5 ug/ml after 30 mins by scintillation counting relative to control; type: functional; settings: ATCC 33277, GMSM-K, 0.5 h; method in brief: as §4
U-937 [25] = assay: Antiinflammatory activity in human U937 cells assessed as inhibition of CCL5 production at 5 ug/ml after 24 hrs by ELISA; type: functional, cell-based; method in brief: as §1

## CC(C)=CCOc1ccc(C(=O)/C=C/c2ccc(O)cc2)c(O)c1
U-937 [1]
  inhibition: inactive
Porphyromonas gingivalis [2]
  Activity: Dose-dependent effect
Porphyromonas gingivalis [2]; ATCC 33277, 24 h
  MBC: 10 µg/mL (≈ 30.8 µM)
  MIC: 5 µg/mL (≈ 15.4 µM)
[3]
  Activity: Non-toxic
U-937 [4]
  inhibition: inactive
U-937 [5]
  inhibition at 5 µg/mL: 23%
U-937 [6]
  Activity: Non-toxic
Prevotella intermedia [7]
  Activity: Dose-dependent effect
Prevotella intermedia [7]; ATCC 25611, 24 h
  MBC: 5 µg/mL (≈ 15.4 µM)
  MIC: 2.5 µg/mL (≈ 7.71 µM)
Prevotella intermedia [8]
  Activity: 45%
U-937 [9]
  inhibition: Active
Porphyromonas gingivalis [10]
  inhibition: Dose-dependent effect
U-937 [11]
  inhibition at 5 µg/mL: 50%
U-937 [12]
  inhibition at 5 µg/mL: 29%
U-937 [13]
  inhibition: inactive
U-937 [14]
  inhibition: inactive
U-937 [15]
  inhibition at 5 µg/mL: 67%
Porphyromonas gingivalis [16]
  inhibition: inactive
Fusobacterium nucleatum
  Activity: Dose-dependent effect
Fusobacterium nucleatum; ATCC 25586, 24 h
  MBC: > 40 µg/mL
  MIC: 40 µg/mL (≈ 123 µM)
U-937 [17]
  inhibition: Active
U-937 [18]
  inhibition: inactive
Porphyromonas gingivalis [19]
  inhibition at 1 µg/mL: 31%
U-937 [20]
  inhibition: Active
U-937 [21]
  inhibition: Active
U-937 [22]
  inhibition at 5 µg/mL: 38%
U-937 [23]
  inhibition: Active
Porphyromonas gingivalis [24]
  inhibition at 5 µg/mL: 36%
U-937 [25]
  inhibition: inactive
